We go through 24 compounds from ChEMBL document CHEMBL1156905, “N-heterocyclic derived M1 positive allosteric modulators” (Bioorg Med Chem Lett, 2010).

One may read the Kp as the ratio of the level in a tissue or fluid to that in plasma or blood.

In data set [1] the target is T1, Muscarinic acetylcholine receptor M1 (Homo sapiens) (UniProt P11229).
T1 sequence (whole entry): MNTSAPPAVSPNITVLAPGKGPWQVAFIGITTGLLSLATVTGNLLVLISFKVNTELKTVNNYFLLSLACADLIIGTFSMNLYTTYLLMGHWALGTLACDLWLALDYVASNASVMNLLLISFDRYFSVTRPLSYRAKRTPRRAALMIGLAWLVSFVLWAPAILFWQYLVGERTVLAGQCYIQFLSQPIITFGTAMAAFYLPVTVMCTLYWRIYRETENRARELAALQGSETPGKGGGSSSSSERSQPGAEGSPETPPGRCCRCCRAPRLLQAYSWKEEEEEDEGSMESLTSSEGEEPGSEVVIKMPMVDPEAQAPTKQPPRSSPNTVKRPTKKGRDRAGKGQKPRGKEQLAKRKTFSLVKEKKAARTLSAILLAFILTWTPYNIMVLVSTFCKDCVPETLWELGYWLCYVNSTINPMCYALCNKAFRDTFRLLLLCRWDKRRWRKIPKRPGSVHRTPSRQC
Description: Allosteric modulator activity at human muscarinic M1 receptor expressed in CHO cells assessed as potentiation of acetylcholine-induced calcium mobilization by FLIPR assay. Type of data set: functional, cell-based. For orientation: A change in cytosolic calcium serves as a functional read-out for many receptors and channels.

Data set [2] is filed under the species Homo sapiens. Description: Protein binding in human plasma. Particulars: read-out: PPB (converted).
Data set [3] is filed under the species Homo sapiens. Description: Protein binding in human plasma. To be noted: read-out: PPB (converted). The source holds these as a separate data set.
Data set [4] is described as follows: Protein binding in rat plasma. To be noted: read-out: PPB (converted). The data set is classed as ADME, cell-free. In outline: (§1)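 Binding in rat and human serum/plasma measured by equilibrium dialysis.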
Data set [5] deals with T1, Muscarinic acetylcholine receptor M1 (Homo sapiens). As to the kind of experiment: Allosteric modulator activity at human muscarinic M1 receptor expressed in CHO cells assessed as potentiation of acetylcholine-induced calcium mobilization at 1 uM by FLIPR assay. The data set is classed as functional, cell-based. In outline:
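CHO cells expressing human M1; acetylcholine dose response run with fixed 1 µM potentiator (also 0.01–100 µM series), calcium mobilization by FLIPR; fold left-shift of acetylcholine curve recorded.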

The nature of data set [6]: Plasma concentration in ip dosed mouse after 24 hrs.
The subject of another data set is Mus musculus. As to the kind of experiment: Reversal of cognitive deficits in contextual fear conditioning in mouse at 10 mg/kg, ip after 24 hrs in presence of Scopolamine. More on the design: dose 10 mg/kg. Type of data set: functional, organism-based. In outline:
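Mouse contextual fear conditioning (episodic memory model); mice given scopolamine before exposure to novel environment; test agent 10 mg/kg ip; reversal compared with scopolamine-alone group; plasma levels sampled.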

A short description of data set [7]: Ratio of drug level in rat cerebrospinal fluid to unbound fraction in rat plasma. To be noted: in vivo. Type of data set: ADME, CSF/Plasma.
Data set [8] can be described thus: Ratio of drug level in brain to plasma in Sprague-Dawley rat at 10 mg/kg, po. The data set is classed as ADME, organism-based. Also on record: dose 10 mg/kg, route oral. In outline: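 Sprague–Dawley rats dosed orally at 10 mg/kg in 0.5% methocel; brain to plasma level ratio; interanimal variability under 20%.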
Data set [9] has as its target T1, Muscarinic acetylcholine receptor M1 (Homo sapiens). As to the kind of experiment: Agonist activity at human muscarinic M1 receptor expressed in CHO cells assessed as potentiation of acetylcholine-induced calcium mobilization at >= 10 uM by FLIPR assay. Type of data set: functional, cell-based.
Data set [10] is described as follows: Fraction unbound in rat plasma. The data set is classed as ADME, cell-free. A digest of the protocol: as §1
For data set [11], the species on record is Homo sapiens. As to the kind of experiment: Fraction unbound in human plasma.
In the next data set the test system is Plasma. As to the kind of experiment: Fraction unbound in human plasma. The data set is classed as ADME, cell-free. A digest of the protocol:
as §1

The source made the active and inactive calls. The calls are words filed in the database; no cut-off is given here.

For the compound `Cc1nn(-c2ccc(Cn3cc(C(=O)O)c(=O)c4c(F)cccc43)cc2)c2ccccc12`, the Activity in data set [1] came to 620 nM.

As to `Cc1nccn1-c1ccc(Cn2cc(C(=O)O)c(=O)c3c(F)cccc32)cc1`, the Activity in [1] is 920 nM.

On to `O=C(O)c1cn(Cc2ccc(-n3ccc4cnccc43)cc2)c2cccc(F)c2c1=O`, for which the fraction unbound in the data set listed under Homo sapiens [2] was 0.031. Also, the Activity in [1] turned out to be 160 nM.

As to `Cc1ccn(-c2ccc(Cn3cc(C(=O)O)c(=O)c4c(F)cccc43)cc2)n1`, the Activity in data set [1] was 36 nM. Besides, the fraction unbound (in the data set listed under Homo sapiens [3]; in data set [4]) was 0.057 throughout.

For `O=C(O)c1cn(Cc2ccc(N3CCCC3=O)cc2)c2cccc(F)c2c1=O`, the Activity in data set [1] amounted to 2500 nM.

In the case of `O=C(O)c1cn(Cc2ccc(-n3cccn3)nc2)c2c(F)cccc2c1=O`, in [1], the Activity was 864 nM.

For `COc1ccc(Cn2cc(C(=O)O)c(=O)c3ccccc32)cc1`, in [1], the Activity was determined as 660 nM.

For the compound `O=C(O)c1cn(Cc2ccc(-n3ccnc3)cc2)c2cccc(F)c2c1=O`, in the data set listed under Homo sapiens [2], the fraction unbound was 0.162. The Activity in [1] stood at 110 nM.

Turning to `Cc1cn(-c2ccc(Cn3cc(C(=O)O)c(=O)c4c(F)cccc43)cc2)cn1`, in the data set filed under Homo sapiens [2], the fraction unbound was 0.111. In data set [1], the Activity was 140 nM.

In the case of `O=C(O)c1cn(Cc2ccc(-n3ccc(C(F)(F)F)n3)cc2)c2cccc(F)c2c1=O`, the Activity in data set [1] amounted to 290 nM.

Consider `O=C(O)c1cn(Cc2ccc(-n3ccc4ccccc43)cc2)c2cccc(F)c2c1=O`, for which the Activity in data set [1] was found to be 250 nM.

Consider `O=C(O)c1cn(Cc2ccc(-n3cccn3)cc2)c2c(F)cccc2c1=O`, for which the Activity in data set [1] came out at 96 nM.

On to `Cc1ccnn1-c1ccc(Cn2cc(C(=O)O)c(=O)c3c(F)cccc32)cc1`, for which, in data set [1], the Activity is 2900 nM.

Take `O=C(O)c1cn(Cc2ccc(N3CCOC3=O)cc2)c2cccc(F)c2c1=O`: the Activity in data set [1] is 500 nM. Besides, the fraction unbound is 0.224 in the data set listed under Homo sapiens [3] and 0.116 in [4].

For `O=C(O)c1cn(Cc2ccc(-n3cccn3)cc2)c2c(F)ccc(F)c2c1=O`, the fold change (FC) in [5] came out at 46. The fraction unbound in the data set filed under Homo sapiens [2] is 0.043. The concentration at 24 h in [6] came to 9 µM. In addition, the Activity in data set [1] came to 171 nM. The result (in the data set with Mus musculus; in data set [9]) was Active. The Ratio in data set [7] amounted to 0.1. Moreover, in [8], the partition ratio (Kp) is 0.03.

In the case of `O=C(O)c1cn(Cc2ccc(-n3cnc(-c4ccccc4)c3)cc2)c2cccc(F)c2c1=O`, in data set [1], the Activity turned out to be 39 nM.

Regarding `O=C(O)c1cn(Cc2ccc(-n3cccn3)cc2)c2cccc(F)c2c1=O`, the Activity in data set [1] stood at 94 nM. For the same compound, the fraction unbound was 0.1 in data set [10], 0.1 in the data set listed under Homo sapiens [11], 0.116 in the data set listed under Homo sapiens [3] and 0.116 in data set [4]. For the same compound, the Ratio in data set [7] worked out at 0.05. The concentration ratio (Kp) in data set [8] came to 0.04.

In the case of `O=C(O)c1cn(Cc2ccc(-n3cccn3)nn2)c2c(F)cccc2c1=O`, in data set [1], the Activity came to 24000 nM.

As for `O=C(O)c1cn(Cc2ccc(-n3cccc3)cc2)c2cccc(F)c2c1=O`, the Activity in data set [1] worked out at 181 nM. The fraction unbound (in the data set listed under Homo sapiens [3]; in data set [4]) was 0.003 throughout.

Take `O=C(O)c1cn(Cc2ccc(-n3cccn3)cn2)c2c(F)cccc2c1=O`: in [1], the Activity was 1400 nM.

Take `O=C(O)c1cn(Cc2ccc(-n3ccc4ncccc43)cc2)c2cccc(F)c2c1=O`: in data set [1], the Activity came out at 150 nM.

As for `O=C(O)c1cn(Cc2ccc(-n3nnc4ccccc43)cc2)c2cccc(F)c2c1=O`, the Activity in data set [1] came out at 228 nM.

Take `O=C(O)c1cn(Cc2ccc(-n3cnc4ccccc43)cc2)c2cccc(F)c2c1=O`: the fraction unbound in the data set filed under Homo sapiens [2] is 0.084; in data set [10], 0.039. The compound further displayed a Fu in the data set on Plasma of 9%. Besides, the Activity in [1] is 96 nM.

Turning to `O=C(O)c1cn(Cc2ccc(-n3ccc4cccnc43)cc2)c2cccc(F)c2c1=O`, the Activity in data set [1] turned out to be 90 nM.
